# Active and inactive are the calls of the source. No cut-off for these calls is given here.
# Columns and labels:
# [1] = test system: Human betaherpesvirus 5; experiment: Antiviral activity against 0.1 MOI human cytomegalovirus AD169 infected in human HFF assessed as virus yield reduction by yield reduction assay; type: functional, organism-based; settings: Human betaherpesvirus 5, AD169
# [2] = test system: Human betaherpesvirus 5; experiment: Antiviral activity against 0.1 MOI human cytomegalovirus AD169 infected in human HFF assessed as inhibition of late phase UL55 protein expression after 72 hrs of infection by Western blot analysis; type: functional, organism-based
# Outline: (§1)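 HFF infected with HCMV AD169 at MOI 0.1 PFU/cell, treated with 50 µM compound or 0.2% DMSO. ActD 5 µg/ml, CHX 75 µg/ml and FOS 750 µM served as controls. Harvests at 24, 48 and 72 h p.i. were lysed in NP-40 buffer, then SDS-PAGE and PVDF blotting. Probes were anti-IE1/IE2 (p72/p86) MAb or anti-UL55, then HRP secondary and ECL. β-actin reprobe was the internal control.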
# [3] = test system: Human betaherpesvirus 5; experiment: Antiviral activity against 1 MOI human cytomegalovirus AD169 infected in human HFF assessed as virus yield reduction by yield reduction assay; type: functional, organism-based; settings: Human betaherpesvirus 5, AD169
# [4] = Selectivity index, ratio of CC50 for human HFF to EC50 for human cytomegalovirus AD169
# Outline: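 Selectivity index is CC50 from the HFF MTT assay divided by EC50 from the AD169 plaque reduction assay in HFF.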
# [5] = test system: Human betaherpesvirus 5; experiment: Antiviral activity against human cytomegalovirus AD169 infected in human HFF assessed as virus yield reduction; type: functional, organism-based; settings: Human betaherpesvirus 5, AD169
# [6] = test system: Human betaherpesvirus 5; experiment: Antiviral activity against 0.1 MOI human cytomegalovirus AD169 infected in human HFF assessed as inhibition of early phase UL54 mRNA expression after 16 hrs by RT-PCR analysis
# [7] = test system: Human betaherpesvirus 5; experiment: Antiviral activity against 0.01 MOI human cytomegalovirus AD169 infected in human HFF assessed as virus yield reduction by yield reduction assay; type: functional, organism-based; settings: Human betaherpesvirus 5, AD169
# [8] = test system: Human betaherpesvirus 5; experiment: Antiviral activity against 0.1 MOI human cytomegalovirus AD169 infected in human HFF assessed as inhibition of immediate early phase UL123 mRNA expression after 16 hrs by RT-PCR analysis; type: functional, organism-based
# Outline: (§2)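 HFF seeded at 6×10^5 per well, infected with AD169 at MOI 0.1 PFU/cell, then given 50 µM drug or 0.2% DMSO. ActD 5 µg/ml, CHX 75 µg/ml and FOS 750 µM served as IE, E and L transcription controls. Total RNA was taken at 16 and 48 h p.i.; 1 µg was reverse-transcribed with random hexamers and MuLV RT. PCR used UL122/UL123 (IE), UL54/UL84 (E) and UL55/UL75 (L) primers with a β-actin control, and products were read on ethidium bromide agarose gels.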
# [9] = test system: Human betaherpesvirus 5; experiment: Antiviral activity against 0.1 MOI human cytomegalovirus AD169 infected in human cells expressing UL112/113-EGFP reporter assessed as inhibition of IE2 transactivating activity after 48 hrs of infection by confocal fluorescence microscopy
# [10] = Inhibition of human cytomegalovirus DNA polymerase catalytic subunit UL54 assessed as incorporation of [3H]dTTP; design: species or system Human betaherpesvirus 5
# Outline: (§3)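 Filter-based assay with purified baculovirus-expressed UL54 catalytic subunit, alone or with UL44 accessory subunit. Incorporation of [3H]dTTP into poly(dA)-oligo(dT)12-18 template-primer was measured across serial compound dilutions, with FOS as control. Means ± standard deviations from four independent experiments.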
# [11] = test system: Human betaherpesvirus 5; experiment: Antiviral activity against 0.1 MOI human cytomegalovirus AD169 infected in human U373-MG cells expressing UL54-EGFP reporter assessed as inhibition of EGFP expression after 48 hrs of infection by confocal fluorescence microscopy; type: functional, organism-based; settings: U-373MG ATCC
# Outline: (§4)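 Stable U373-MG reporter cells were seeded on coverslips at 3×10^5 per well and infected with AD169 at MOI 0.1 or 0.5. They were then treated with 50 µM drug, 5 µM fomivirsen (also given 1 h before and during infection) or 0.2% DMSO. At 48 h p.i. cells were fixed in 4% paraformaldehyde for 15 min, and EGFP-positive cells were counted by confocal microscopy at 20×.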
# [12] = test system: Human betaherpesvirus 5; experiment: Antiviral activity against 0.1 MOI human cytomegalovirus AD169 infected in human HFF assessed as inhibition of early phase UL84 mRNA expression after 16 hrs by RT-PCR analysis
# [13] = test system: Human betaherpesvirus 5; experiment: Antiviral activity against 0.1 MOI human cytomegalovirus AD169 infected in human cells expressing UL54-EGFP reporter assessed as inhibition of IE2 transactivating activity after 48 hrs of infection by confocal fluorescence microscopy
# [14] = test system: Human betaherpesvirus 5; experiment: Antiviral activity against 0.1 MOI human cytomegalovirus AD169 infected in human HFF assessed as inhibition of immediate early phase P72 protein expression after 24 hrs by Western blot analysis; type: functional, organism-based; outline: as §1
# [15] = test system: Human betaherpesvirus 5; experiment: Antiviral activity against 0.1 MOI human cytomegalovirus AD169 infected in human HFF assessed as inhibition of immediate early phase P86 protein expression after 24 hrs by Western blot analysis; type: functional, organism-based; outline: as §1
# [16] = test system: Human betaherpesvirus 5; experiment: Antiviral activity against 0.1 MOI human cytomegalovirus AD169 infected in human U373-MG cells expressing UL112/113-EGFP reporter assessed as inhibition of EGFP expression after 48 hrs of infection by confocal fluorescence microscopy; type: functional, organism-based; settings: U-373MG ATCC; outline: as §4
# [17] = test system: Human betaherpesvirus 5; experiment: Antiviral activity against human cytomegalovirus AD169 infected in human HFF assessed as inhibition of plaque formation by plaque reduction assay; type: functional, organism-based; settings: Human betaherpesvirus 5, AD169
# Outline: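 Plaque reduction against AD169 in HFF. EC50 is the concentration giving 50% inhibition of plaque formation, reported as mean ± SD of at least three independent experiments run in duplicate.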
# [18] = test system: Human betaherpesvirus 5; experiment: Antiviral activity against 0.5 MOI human cytomegalovirus AD169 infected in human U373-MG cells expressing UL54-EGFP reporter assessed as inhibition of EGFP expression after 48 hrs of infection by confocal fluorescence microscopy; type: functional, organism-based; settings: U-373MG ATCC; outline: as §4
# [19] = test system: Human betaherpesvirus 5; experiment: Antiviral activity against 0.1 MOI human cytomegalovirus AD169 infected in human HFF assessed as inhibition of immediate early phase UL122 mRNA expression after 16 hrs by RT-PCR analysis; type: functional, organism-based; outline: as §2
# [20] = test system: Human betaherpesvirus 5; experiment: Antiviral activity against 0.5 MOI human cytomegalovirus AD169 infected in human U373-MG cells expressing UL112/113-EGFP reporter assessed as inhibition of EGFP expression after 48 hrs of infection by confocal fluorescence microscopy; type: functional, organism-based; settings: U-373MG ATCC; outline: as §4
# [21] = test system: Human betaherpesvirus 5; experiment: Antiviral activity against human cytomegalovirus AD169 in human HFF assessed as reduction of viral attachment to fibroblast at 4 degC; type: functional, organism-based
# Outline: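 Prechilled HFF monolayers received 100 PFU AD169 together with graded compound or heparin control for 2 or 4 h at 4°C. Cells were washed with cold PBS, overlaid with compound-free 0.6% methylcellulose medium and kept 10 days at 37°C. Plaques were stained with crystal violet and counted. Three experiments were run in duplicate; mean ± SD.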
# [22] = test system: Human betaherpesvirus 5; experiment: Antiviral activity against 1 MOI human cytomegalovirus AD169 infected in human HFF assessed as inhibition of viral replication up to 30 hrs post infection
# [23] = Inhibition of human cytomegalovirus DNA polymerase catalytic subunit UL54/UL44 assessed as incorporation of [3H]dTTP; design: species or system Human betaherpesvirus 5; outline: as §3
# [24] = test system: Human betaherpesvirus 5; experiment: Antiviral activity against human cytomegalovirus AD169 in human HFF assessed as reduction of viral entry into fibroblast after 2 hrs at 37 degC; settings: Human betaherpesvirus 5, AD169, 2 h
structure (smiles),measurement,setting,value
Nc1cc2c(=O)c(C(=O)O)cn(C3CC3)c2cc1N1CCN(c2ccccn2)CC1,EC90,[1],34.7 µM
same,inhibition,[2],Active
same,EC90,[3],51.9 µM
same,Selectivity Index,[4],479
same,EC50,[5],8.6 µM
same,inhibition,[6],Active
same,EC90,[7],8.5 µM
same,inhibition,[8],inactive
same,inhibition,[9],Active
same,IC50,[10],> 100 µM
same,inhibition,[11],Active
same,inhibition,[12],Active
same,inhibition,[13],Active
same,inhibition,[14],inactive
same,inhibition,[15],inactive
same,inhibition,[16],Active
same,EC50,[17],0.9 µM
same,inhibition,[18],Active
same,inhibition,[19],inactive
same,inhibition,[20],Active
same,Activity,[21],inactive
same,Activity,[22],Active
same,IC50,[23],> 100 µM
same,EC50,[24],> 25 µM

# — ChEMBL document CHEMBL1255448, “The 6-aminoquinolone WC5 inhibits human cytomegalovirus replication at an early stage by interfering with the transactivating activity of viral immediate-early 2 protein” (Antimicrob Agents Chemother, 2010)
